High-throughput results: PubChem BioAssay, several laboratories
Phagocyt inh = macrophage phagocytosis inhibition; inhibition, % at 5 µM; AID 1029; J774A.1 macrophage IgG-bead phagocytosis, imaging; actives 0.07% (n = 110,000);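 active = inhibition above the mean of the plate negative controls plus 5 SD, cut at about 13% in these data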;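 note: phagocytic index as fraction of beads internalized from green versus red external bead signal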
Yeast life ext = extends the lifespan of yeast; S. cerevisiae growth with nicotinamide, OD615; deaD strain in restrictive glucose medium; inhibition of the nicotinamide effect, % at 10 µM; actives 0.68% (n = 130,000); AID 775;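 active = inhibition above a set limit, placed 3 SD over the median of all compounds, cut at about 26% in these data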
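Test system – modified budding yeast, DeaD strain · Compound – single dose 10 µM compound, 0.25% DMSO · Times – culture preincubation 4 h, compound exposure 48 h, both 30 °C · Detection – optical density (absorbance) at 615 nm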
Measles CPE = protection of cells from measles virus. protection (pct of control), % at 4 µM. AID 841. Measles virus-infected cells, CPE protection, absorbance. actives 1.5% (n = 140,000); in the data active = protection mostly above about 24%, no sharp cut-off; inactive = mostly below about 26%
RAM inhibit = inhibitors of the yeast RAM network. S. cerevisiae dse1pr::URA3 reporter, 5-FOA growth OD615, 2 d; analog-sensitive cbk1-as2 kinase mutant strain. inhibition, % at 50 µM. actives 1.8% (n = 190,000). AID 868;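 active = inhibition above a set limit, 3 SD over mean compound inhibition, cut at about 8.4% in these data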;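 note: inhibition rescues growth on 5-FOA so higher OD means more RAM inhibition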
BB579 growth dn = chemicals that inhibit yeast BB579 growth in restrictive medium (lifespan-shortening candidates) | S. cerevisiae BB579 growth, OD615, 48 h | inhibition, % at 10 µM | actives 0.51% (n = 140,000);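 active = inhibition above a set limit, 3 SD over the mean compound inhibition, cut at about 44% in these data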
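System: Saccharomyces cerevisiae DeaD strain BB579, replicative lifespan model yeast | Buffer or medium: Restrictive glucose-based CSMM-D medium | Times: 4 h preincubation and 48 h exposure at 30 °C | Detection: OD615 turbidity measurement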
Large screens that a line does not name were inactive. The list is not random: actives were taken first. Their share in the collection is about 3.6%.

NC(=O)c1cc2ccc(O)cc2oc1=Nc1ccccc1	Measles CPE 30
COC(=O)c1sc(NC(=O)CSc2nncs2)c(C(=O)OC)c1C	Measles CPE 31
Cc1cc(NC(=O)C2CC2)ncc1NC(=O)C12CC3CC(CC(C3)C1)C2	Yeast life ext 29
CCc1cc2c(=O)c(Oc3ccccc3)c(C)oc2cc1O	Yeast life ext 69.2
Cc1cc(Br)ccc1OCC(=O)N(Cc1nc(-c2ccccc2)no1)C(C)C	RAM inhibit 11
CCCCCC(=O)NC(=S)Nc1ccc(N2CCCCC2)c(Cl)c1	RAM inhibit 9.6
CCCc1cc(NCc2ccccn2)n2c(nc3ccccc32)c1C#N	RAM inhibit 11 (no result: Phagocyt inh, Yeast life ext, Measles CPE, BB579 growth dn)
CCc1ccc(NC(=O)C(NS(=O)(=O)c2cccc3nsnc23)c2ccccc2)cc1 (stereo not given)	RAM inhibit 9.1
COc1ccccc1/C=C(\NC(=O)c1ccc(OC)c(OC)c1)C(=O)Nc1cccc([N+](=O)[O-])c1	none
O=C(Nc1ccc(Cl)cc1)ON=C1CCCC1	BB579 growth dn 99
O=C(O)c1nn(-c2ccccc2)nc1-c1nn(-c2ccccc2)nc1C(=O)O	RAM inhibit 8.9 (no result: Phagocyt inh)
COCCn1c(SCC(=O)Nc2cccc(C(=O)OC)c2)nc2ccccc2c1=O	RAM inhibit 8.8 (no result: Measles CPE)
CC1(C)CC2CC(C)(CN2C(=S)NC(=O)c2ccccc2Cl)C1 (stereo not given)	Yeast life ext 29
O=C(CCCOc1ccc(Cl)cc1Cl)N/N=C/c1ccccc1O	none
CC(C)(Cl)C1Cc2cc3ccc(=O)oc3cc2O1 (stereo not given)	none (no result: Phagocyt inh)
CCN(C(=S)Nc1cc(S(=O)(=O)N2CCOCC2)ccc1Cl)c1cccc2ccccc12	none
O=C(CNS(=O)(=O)c1cccs1)NCc1ccccc1	none (no result: Phagocyt inh, Yeast life ext, Measles CPE, BB579 growth dn)
CC1(C)Cc2c(C#N)c(N3CCN(C(=O)c4ccccc4)CC3)nc(Cc3ccccc3)c2CO1	none
CCCCC(=O)NC(=S)Nc1cccc(Cl)c1N1CCCCC1	Yeast life ext 29
Cc1nn(-c2ccccc2)c2nc3c(cc12)C(=O)CCC3	none
CSc1ccccc1C(=O)NCc1ccc(C)cc1	none (no result: Phagocyt inh, Yeast life ext, Measles CPE, BB579 growth dn)
O=[N+]([O-])c1ccc(O)c2ncccc12	BB579 growth dn 99 (no result: Phagocyt inh)
COc1ccc(C)cc1S(=O)(=O)N(CC(=O)N1CCOCC1)Cc1ccccc1	none
Cc1ccc(C(=O)N/C(=C\c2sccc2C)C(=O)NCc2ccco2)cc1	Measles CPE 60.8 (no result: Phagocyt inh)
Cc1sc2nc(SCC(=O)N3CCN(CCO)CC3)n(-c3ccccc3)c(=O)c2c1C	Phagocyt inh active
COc1ccc(N2CCN(C(=O)CN(c3ccccc3)S(C)(=O)=O)CC2)cc1	none
COc1ccccc1OCCCn1c(C)c(C#N)c2ccccc21	RAM inhibit 11
CC(C)C[C@H](NC(=O)c1nc[nH]c1C(=O)NCCCCCNC(=O)OC(C)(C)C)C(=O)OCc1ccccc1	RAM inhibit 10 (no result: Phagocyt inh, Yeast life ext, Measles CPE, BB579 growth dn)
CCSc1cc(N2CCCC2)nc(-c2ccccc2)n1	none
COc1ccc(NC(=O)CC(c2ccc(F)cc2)c2ccc(OC(C)C)cc2)cc1 (stereo not given)	RAM inhibit 9.3
COc1ccc(CCN2C(=O)c3[nH]nc(-c4ccccc4O)c3C2c2ccccc2)cc1OC (stereo not given)	RAM inhibit 11
CCN(Cc1ccccc1)C(=O)c1c[nH]c2ccc(S(=O)(=O)N(C)CCC#N)cc2c1=O	none
COc1ccc(/C(=N\O)c2ncc(C(F)(F)F)cc2Cl)cc1	none
Cc1ccc(C(=O)c2cc([N+](=O)[O-])ccc2N2CCCCC2)cc1C	RAM inhibit 10.0 (no result: Phagocyt inh)
N#Cc1nc(COc2ccc(F)cc2)oc1N1CCN(Cc2ccccc2)CC1	none
O=C(Nc1ccc(F)cc1)Nc1cc(S(=O)(=O)N2CCOCC2)ccc1N1CCCC1	none (no result: Phagocyt inh, Yeast life ext, Measles CPE, BB579 growth dn)
Cc1nn(-c2ccccc2)c2c1C(c1ccc([N+](=O)[O-])cc1)N1C(=N2)C(=O)Nc2ccccc21 (stereo not given)	none
COC(=O)Cc1ccc(NC(=S)N2CCN(c3ccc(OC)cc3)CC2)cc1	Measles CPE 34
O=C(O)c1ccccc1SCC(=O)N1CCCCC1	Measles CPE 40
Cc1ccc(-c2nc3ccc(NS(=O)(=O)c4ccccc4)cc3[nH]2)o1	Phagocyt inh 143
O=C(N/N=C/c1cccc(O)c1)c1ccc(COc2ccc3c(c2)CCC3)o1	none
COc1ccc(C(=O)Nc2nc(C)c(C(=O)N(C)C)s2)cc1OC	Measles CPE 35
CC1CCc2c(sc3nc(CN4CCOCC4)nc(Sc4ccccc4)c23)C1 (stereo not given)	BB579 growth dn 46
Cc1c(-c2cccc(Cl)c2)nc2ccccc2c1C(=O)OC/C(O)=C(\C#N)c1nc2ccccc2[nH]1	RAM inhibit 11 (no result: Phagocyt inh, Yeast life ext, Measles CPE, BB579 growth dn)
NC(=O)COC(=O)c1ccc(Cl)c(S(=O)(=O)N(Cc2ccccc2)c2ccc(Cl)cc2)c1	none
CCNC(=O)COc1ccc(-c2ccccc2)cc1	Measles CPE 62
CCNCCNC(=O)c1c(O)c2cccc3c2n(c1=O)CCC3	Yeast life ext 70
CC(=C1C(=O)c2ccccc2C1=O)N1CCN(C/C=C/c2ccccc2)CC1	Yeast life ext 57
CCOc1ccc(NC(=O)C(Cc2ccccc2)N2C(=O)c3cccc4cccc(c34)C2=O)cc1 (stereo not given)	none (no result: Phagocyt inh, Yeast life ext, Measles CPE, BB579 growth dn)
COc1cccc(OCC(=O)N(Cc2nc(-c3ccc(Cl)cc3)no2)C(C)C)c1	RAM inhibit 10
CCCCOc1ccc(C(=O)OCC(=O)Nc2cc(C)c(C)cc2[N+](=O)[O-])cc1	RAM inhibit 11
O=C(COC(=O)c1cccnc1Cl)NCCC1=CCCCC1	none (no result: Phagocyt inh, Yeast life ext, Measles CPE, BB579 growth dn)
O=C(Nc1nnc(-c2ccccc2Cl)o1)c1cccnc1	Yeast life ext 34
Cc1ccc(C)c(NNC(N)=S)c1	none (no result: Phagocyt inh, Yeast life ext, Measles CPE, BB579 growth dn)
COc1ccc(/C=C(/NC(=O)c2ccccc2)C(=O)N/N=C/c2ccncc2)c(OC)c1	none
CC1CCCC(NC(=O)CCCn2c(=S)[nH]c3ccccc3c2=O)C1C (stereo not given)	RAM inhibit 9.0 (no result: Phagocyt inh, Yeast life ext, Measles CPE, BB579 growth dn)
COc1ccc(-c2nc3ccccc3n2Cc2ccc(C)cc2)cc1	none
C#CCn1c(=NC(=O)c2ccc(S(=O)(=O)N3CCCc4ccccc43)cc2)sc2cc(S(N)(=O)=O)ccc21	none
CC1CCCC(NC(=O)CCNS(=O)(=O)c2ccc(Br)cc2)C1C (stereo not given)	none (no result: Phagocyt inh, Yeast life ext, Measles CPE, BB579 growth dn)
CC1(C)Cc2c(C#N)c(N3CCOCC3)nc(Cc3ccccc3)c2CO1	RAM inhibit 11
COc1cc2c(cc1OC)N1C(=O)CC(OCC(=O)O)C3C4CC5(CCN5C(=O)C4=O)C2C31 (stereo not given)	none (no result: Phagocyt inh, Yeast life ext, Measles CPE, BB579 growth dn)
CCn1c2ccccc2c2cc(NC(=O)C(=O)N3CCOCC3)ccc21	none (no result: Phagocyt inh, Yeast life ext, Measles CPE, BB579 growth dn)
Cc1cccc(C)c1NC(=S)N(Cc1ccccc1)Cc1cccs1	RAM inhibit 9.5 (no result: Phagocyt inh, Yeast life ext, Measles CPE, BB579 growth dn)
CN1C(=O)C(O)(CC(=O)/C=C/c2ccco2)c2cc(Br)ccc21 (stereo not given)	none (no result: Phagocyt inh, Yeast life ext, Measles CPE, BB579 growth dn)
O=C(CCc1ccc(S(=O)(=O)NC2CCCCC2)cc1)Nc1ccccc1	none
O=C(Nc1nccs1)c1ccc(-c2ccc(Cl)cc2Cl)o1	RAM inhibit 9.5
